The results in this text go back to ChEMBL document CHEMBL4673342, “Lipid-Lowering Activities of Cucurbitacins Isolated from Trichosanthes cucumeroides and Their Synthetic Derivatives” (2020).

Activity calls are given as the source filed them. No cut-off for these calls is given here.

This experiment relates to HepG2. The experiment in a line: Induction of […] uptake in human HepG2 cells at 5 uM by DIL probe based fluorescence assay. The format is functional, cell-based. In short, it runs like this:
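HepG2 cells (passages 4–11) in DMEM/10% FBS were treated with DMSO or compound at 5 µM, then given DiI-labelled human plasma LDL (20 µg/mL) for 3 h at 37 °C in the dark. After ice-cold PBS/0.4% albumin rinses, cell-bound dye was extracted with isopropanol and fluorescence read at 520–578 nm. Uptake rate is relative to DMSO. Positive control nagilactone B at 5 µM; n = 3.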
As for `CC(C)(O)/C=C/C(=O)[C@](C)(O)[C@H]1[C@H](O)C[C@@]2(C)[C@@H]3CC=C4[C@@H](C=C(O)C(=O)C4(C)C)[C@]3(C)C(=O)C[C@]12C`, the result was Active. As to `CC(=O)OC(C)(C)CCC(=O)[C@](C)(O)[C@H]1[C@H](O)C[C@@]2(C)[C@@H]3CC=C4[C@@H](CC(=O)OC4(C)C)[C@]3(C)C(=O)C[C@]12C`, the outcome was Active. The entry for `CC(C)(O)/C=C/C(=O)[C@](C)(O)[C@H]1[C@H](O)C[C@@]2(C)[C@@H]3CC=C4[C@@H](CC(O)C(=O)C4(C)C)[C@]3(C)C(=O)C[C@]12C` (stereo partly specified) is “Active”. Regarding `CC(=O)OC(C)(C)CCC(=O)[C@](C)(O)[C@H]1[C@H](O)C[C@@]2(C)[C@@H]3CC=C4[C@@H](C[C@H](OC5O[C@H](CO)[C@@H](O)[C@H](O)[C@H]5C)C(=O)C4(C)C)[C@]3(C)C(=O)C[C@]12C` (stereo partly specified), the result was Active.

Turning to `CC(=O)OC(C)(C)CCC(=O)[C@](C)(O)[C@H]1[C@H](O)C[C@@]2(C)[C@@H]3CC=C(C(C)(C)O)[C@@H](CC(=O)O)[C@]3(C)C(=O)C[C@]12C`, the outcome was Active.

With `CC(=O)O[C@H]1C(=O)C[C@@H]2C(=CC[C@@H]3[C@@]2(C)C(=O)C[C@]2(C)[C@@H]([C@@](C)(O)C(=O)CCC(C)(C)OC(C)=O)[C@H](O)C[C@@]32C)C1(C)C`, the outcome was inactive. `CC(=O)OC(C)(C)CCC(=O)[C@](C)(O)[C@H]1[C@H](O)C[C@@]2(C)[C@@H]3CC=C4[C@@H](C[C@H](OC(=O)c5ccccc5)C(=O)C4(C)C)[C@]3(C)C(=O)C[C@]12C`: the outcome was inactive.

`CC(=O)OC(C)(C)/C=C/C(=O)[C@](C)(O)[C@H]1[C@H](OC(=O)c2ccccc2)C[C@@]2(C)[C@@H]3CC=C4[C@@H](C[C@H](OC(=O)c5ccccc5)C(=O)C4(C)C)[C@]3(C)C(=O)C[C@]12C`: the result was inactive.

Take `CC(=O)OC(C)(C)[C@@H](O)CC(=O)[C@](C)(O)[C@H]1[C@H](O)C[C@@]2(C)[C@@H]3[C@@H](O)C=C4[C@@H](CC(=O)[C@@H](O)C4(C)C)[C@]3(C)C(=O)C[C@]12C`: the outcome was Active.

On to `CO[C@@H](CC(=O)[C@](C)(O)[C@H]1[C@H](O)C[C@@]2(C)[C@@H]3CC=C4[C@@H](C[C@H](O)C(=O)C4(C)C)[C@]3(C)C(=O)C[C@]12C)C(C)(C)O`, for which the outcome was Active. For the molecule `CC(=O)OC(C)(C)CCC(=O)[C@](C)(O)[C@H]1[C@H](O)C[C@@]2(C)[C@@H]3[C@@H](O)C=C4[C@@H](CC(=O)[C@@H](O)C4(C)C)[C@]3(C)C(=O)C[C@]12C`, the result was Active. For the molecule `CC(=O)OC(C)(C)CCC(=O)[C@](C)(O)[C@H]1[C@H](O)C[C@@]2(C)[C@@H]3CC=C4[C@@H](C[C@H](O)C(=O)C4(C)C)[C@]3(C)C(=O)C[C@]12C`, the outcome was Active. The value for `CC(=O)OC(C)(C)CCC(=O)[C@](C)(O)[C@H]1C(=O)C[C@@]2(C)[C@@H]3CC=C4[C@@H](CC(=O)C(=O)C4(C)C)[C@]3(C)C(=O)C[C@]12C` was “inactive”; that for `CC(=O)O[C@H]1C[C@@H]2C(=CC[C@@H]3[C@@]2(C)C(=O)C[C@]2(C)[C@@H]([C@@](C)(O)C(=O)/C=C/C(C)(C)OC(C)=O)[C@H](O)C[C@@]32C)C(C)(C)C1=O` was “inactive”; that for `CC(=O)OC(C)(C)/C=C/C(=O)[C@](C)(O)[C@H]1[C@H](O)C[C@@]2(C)[C@@H]3CC=C4[C@@H](C[C@H](OC(=O)c5ccccc5)C(=O)C4(C)C)[C@]3(C)C(=O)C[C@]12C` was “inactive”. For `CC(=O)OC(C)(C)/C=C/C(=O)[C@](C)(O)[C@H]1[C@H](O)C[C@@]2(C)[C@@H]3CC=C4[C@@H](CC(=O)[C@H](O)C4(C)C)[C@]3(C)C(=O)C[C@]12C`, the outcome was Active. Consider `CC(C)(O)CCC(=O)[C@](C)(O)[C@H]1[C@H](O)C[C@@]2(C)[C@@H]3CC=C4[C@@H](C[C@H](O)C(=O)C4(C)C)[C@]3(C)C(=O)C[C@]12C`, for which the result was Active. The entry for `CC(=O)OC(C)(C)[C@H](O)CC(=O)[C@](C)(O)[C@H]1[C@H](O)C[C@@]2(C)[C@@H]3[C@@H](O)C=C4[C@@H](CC(=O)[C@@H](O)C4(C)C)[C@]3(C)C(=O)C[C@]12C` is “Active”; for `CC(=O)OC(C)(C)/C=C/C(=O)[C@](C)(O)[C@H]1C(=O)C[C@@]2(C)[C@@H]3CC=C4[C@@H](CC(=O)C(=O)C4(C)C)[C@]3(C)C(=O)C[C@]12C` it is “inactive”; for `CC(=O)O[C@@H]1C[C@@]2(C)[C@@H]3CC=C4[C@@H](CC(=O)[C@H](O)C4(C)C)[C@]3(C)C(=O)C[C@]2(C)[C@H]1[C@@](C)(O)C(=O)/C=C/C(C)(C)OC(C)=O` it is “inactive”. The entry for `CC(=O)O[C@H]1C[C@@H]2C(=CC[C@@H]3[C@@]2(C)C(=O)C[C@]2(C)[C@@H]([C@@](C)(O)C(=O)CCC(C)(C)OC(C)=O)[C@H](OC(C)=O)C[C@@]32C)C(C)(C)C1=O` is “inactive”; for `CC(=O)OC(C)(C)CCC(=O)[C@](C)(O)[C@H]1C(=O)C[C@@]2(C)[C@@H]3CC=C4[C@@H](C[C@H](O)C(=O)C4(C)C)[C@]3(C)C(=O)C[C@]12C` it is “inactive”; for `CC(C)(O)CCC(=O)[C@](C)(O)[C@H]1[C@H](O)C[C@@]2(C)[C@@H]3CC=C4[C@@H](C=C(O)C(=O)C4(C)C)[C@]3(C)C(=O)C[C@]12C` it is “Active”.

Consider `CC(=O)OC(C)(C)/C=C/C(=O)[C@](C)(O)[C@H]1[C@H](O)C[C@@]2(C)[C@@H]3[C@@H](O)C=C4[C@@H](C[C@H](O)C(=O)C4(C)C)[C@]3(C)C(=O)C[C@]12C`, for which the outcome was Active. In the case of `CC(=O)OC(C)(C)CCC(=O)[C@](C)(O)[C@H]1[C@H](O)C[C@@]2(C)[C@@H]3[C@@H](O)C=C4[C@@H](C[C@H](O)C(=O)C4(C)C)[C@]3(C)C(=O)C[C@]12C`, the outcome was Active. The entry for `CC(=O)OC(C)(C)CCC(=O)[C@](C)(O)[C@H]1[C@H](OC(=O)c2ccccc2)C[C@@]2(C)[C@@H]3CC=C4[C@@H](C[C@H](OC(=O)c5ccccc5)C(=O)C4(C)C)[C@]3(C)C(=O)C[C@]12C` is “inactive”; for `CC(C)(O)/C=C/C(=O)[C@](C)(O)[C@H]1[C@H](O)C[C@@]2(C)[C@@H]3CC=C4[C@@H](C[C@H](O)[C@@H](O)C4(C)C)[C@]3(C)C(=O)C[C@]12C` it is “Active”.

For the molecule `CC(=O)O[C@@H]1C[C@@]2(C)[C@@H]3CC=C4[C@@H](CC(=O)[C@H](OC(C)=O)C4(C)C)[C@]3(C)C(=O)C[C@]2(C)[C@H]1[C@@](C)(O)C(=O)/C=C/C(C)(C)OC(C)=O`, the outcome was inactive. Turning to `CC(=O)OC(C)(C)CCC(=O)[C@](C)(O)[C@H]1[C@H](O)C[C@@]2(C)[C@@H]3[C@@H](O)C=C4[C@@H](CC(=O)[C@H](O)C4(C)C)[C@]3(C)C(=O)C[C@]12C`, the result was Active. As to `CC(=O)OC(C)(C)/C=C/C(=O)[C@](C)(O)[C@H]1[C@H](O)C[C@@]2(C)[C@@H]3CC=C4[C@@H](C[C@H](OC5O[C@H](CO)[C@@H](O)[C@H](O)[C@H]5C)C(=O)C4(C)C)[C@]3(C)C(=O)C[C@]12C` (stereo partly specified), the outcome was Active.

As for `CC(=O)O[C@H]1C(=O)C[C@@H]2C(=CC[C@@H]3[C@@]2(C)C(=O)C[C@]2(C)[C@@H]([C@@](C)(O)C(=O)/C=C/C(C)(C)OC(C)=O)[C@H](O)C[C@@]32C)C1(C)C`, the outcome was inactive.
